Experimental data gathered from unrelated publications.
Compare with care: the assays were run in different laboratories.
Target: Serine/threonine-protein kinase 4 (STK4, Homo sapiens, UniProt Q13043)
Residues used in one study (Q13043 1-487): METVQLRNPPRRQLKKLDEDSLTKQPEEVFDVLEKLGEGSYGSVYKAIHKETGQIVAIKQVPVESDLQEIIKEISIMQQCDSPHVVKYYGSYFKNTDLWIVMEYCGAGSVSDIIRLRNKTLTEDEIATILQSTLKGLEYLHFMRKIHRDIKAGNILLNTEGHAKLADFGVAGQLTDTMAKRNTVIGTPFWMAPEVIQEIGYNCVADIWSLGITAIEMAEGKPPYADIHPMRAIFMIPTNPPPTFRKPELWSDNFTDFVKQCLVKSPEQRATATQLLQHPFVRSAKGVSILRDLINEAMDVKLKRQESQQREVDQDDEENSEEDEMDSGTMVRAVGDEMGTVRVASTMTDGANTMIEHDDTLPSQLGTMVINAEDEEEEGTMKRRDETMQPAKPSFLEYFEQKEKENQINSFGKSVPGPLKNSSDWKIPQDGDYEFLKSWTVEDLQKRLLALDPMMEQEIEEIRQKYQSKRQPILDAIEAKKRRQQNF

CNC(=O)c1cc(Oc2ccc(NC(=O)Nc3ccc(Cl)c(C(F)(F)F)c3)cc2)ccn1 — inhibition (enzyme activity; inhibitor; 10 µM): 3%
Cc1cc(NC(=O)c2cccc3cc(-c4cccc5[nH]nc(N)c45)ccc23)ccc1F — activity vs control (enzyme activity; inhibitor; 0.1 µM): 104%
O=C(N1CCS(=O)(=O)CC1)N1C[C@H](c2ccc(OC(F)(F)F)cc2)C[C@H](c2nc(C3CC3)no2)C1 — remaining binding (cell-free assay; competition with immobilised ligand; 1 µM): 100%
Cc1ccc(Nc2nccc(N(C)c3ccc4c(C)n(C)nc4c3)n2)cc1S(N)(=O)=O — inhibition (enzyme activity; inhibitor; 0.3 µM): 1%
CCN1CCN(Cc2ccc(NC(=O)c3ccc(C)c(Oc4ccnc5[nH]ccc45)c3)cc2C(F)(F)F)CC1 — inhibition (target engagement in cells; inhibitor; chemoproteomics; Huh-7; 1 µM): -64.5%
CC(C)(C)c1nc(-c2cccc(NS(=O)(=O)c3c(F)cccc3F)c2F)c(-c2ccnc(N)n2)s1 — remaining activity (enzyme activity; inhibitor; radiometric; 1 µM): 105%
CN1CCC2(CC1)NC(=O)c1c(c3ccc(Cl)c(Cl)c3n1C)C2C#N (racemic) — ΔTm (thermal stability; DSF; 10 µM): 0 °C
Nc1cnc(N2CCc3cc(S(=O)(=O)Nc4c(F)cc(Cl)cc4F)cc(N4CCCC4=O)c32)nc1 — remaining binding (cell-free assay; competition with immobilised ligand; 1 µM): 100%
Cn1c2c(Cl)c(Cl)ccc2c2cc[nH]c(=O)c21 — ΔTm (thermal stability; DSF; 10 µM): 0.8 °C
CC(C)(O)[C@H]1CC[C@H](Nc2ccc3ncc(-c4cccc(C(F)(F)F)c4)n3n2)CC1 — remaining activity (enzyme activity; inhibitor; 1 µM): 90.8%
COc1cc(Cl)c(C(=O)N[C@@H](CN[C@H]2CC[C@@H](N)CC2)Cc2ccc(C#N)cc2)cc1-c1ccc(CN[C@H](C)c2ccc(C)cc2)o1 — remaining activity (enzyme activity; inhibitor; 1 µM): 102%
Cc1cc(-n2nc(Cc3cc(F)cc(C(F)(F)F)c3)nc2C)ccc1C(N)=O — remaining binding (cell-free assay; competition with immobilised ligand; 1 µM): 100%
CC1(C)NC(=O)c2[nH]c3c(Cl)c(Cl)ccc3c2C1C#N (stereo not drawn) — ΔTm (thermal stability; DSF; 10 µM): -0.6 °C
Cc1ccc(NC(=O)c2ccc(C)c(C(F)(F)F)c2)cc1C#Cc1nn(C2CCC(O)CC2)c2ncnc(N)c12 (stereo not drawn) — remaining signal (cell-free assay; 10 µM): 109%
Cc1cc(C)c(-n2ccn3nc(-c4cccnc4)cc23)cc1NC(=O)c1cc(C#N)cc(S(F)(F)(F)(F)F)c1 — remaining binding (cell-free assay; competition with immobilised ligand; 0.1 µM): 88.5%
CCC1(CC)NC(=O)c2c(c3ccc(Cl)c(Cl)c3n2C)C1C#N (stereo not drawn) — ΔTm (thermal stability; DSF; 10 µM): -0.3 °C
Cc1cnc(NC2CCOCC2)nc1-n1cnc(C(=O)NC(CN)c2cc(F)cc(Cl)c2)c1 (stereo not drawn) — remaining activity (enzyme activity; inhibitor; radiometric; 1 µM): 103%
O=C(Nc1cnn(-c2csc(C(=O)NC3COC3)c2)c1)Nc1ccccc1Cl — remaining activity (enzyme activity; inhibitor; 5 µM): 99.3%
CCCCNc1ncc2c(-c3ccc(F)cc3)nn(C[C@H]3CC[C@H](N)CC3)c2n1 — inhibition (target engagement in cells; inhibitor; chemoproteomics; 20 mM): 48.3%
CS(=O)(=O)CCNCc1ccc(-c2ccc3ncnc(Nc4ccc(OCc5cccc(F)c5)c(Cl)c4)c3c2)o1 — remaining signal (cell-free assay; 0.5 µM): 99.4%
Cn1nc(C(=O)NCc2ccc(C(=O)O)cc2)cc1-c1ccc2[nH]ccc2c1 — remaining binding (cell-free assay; competition with immobilised ligand; 0.1 µM): 80%
N#CCCc1ccc2c(c1)-c1[nH]c3ccc([N+](=O)[O-])cc3c1CC(=O)N2 — remaining signal (cell-free assay; 0.5 µM): 30.9%
O=C(Nc1cccnn1)N1CC(C/C=C/c2cncc(Oc3ccc(C(F)(F)F)cn3)n2)C1 — remaining binding (cell-free assay; competition with immobilised ligand; 1 µM): 100%
C[C@@H]1CCN(C(=O)CC#N)C[C@@H]1N(C)c1ncnc2[nH]ccc12 — remaining signal (cell-free assay; inhibitor; 0.5 µM): 95.5%
COc1cc2ncnc(Nc3ccc(Oc4ccccc4)c(C)c3C)c2cc1OC — inhibition (enzyme activity; inhibitor; 1 µM): -7%
Cn1c2c(c3ccc(Cl)c(Cl)c31)C(C#N)C(C)(C)NC2=O (stereo not drawn) — ΔTm (thermal stability; DSF; 10 µM): -0.4 °C
O=C(Nc1ccc(Oc2ccc(F)cc2)cc1)N1CCc2ncccc2[C@H]1c1ccc(F)cc1 — remaining binding (cell-free assay; competition with immobilised ligand; 1 µM): 99%
CC(C)c1ccc(NC(=O)c2cccs2)c(-c2nc3ccccc3[nH]c2=O)c1 — activity vs control (enzyme activity; inhibitor; 1 µM): 118%
CS(=O)(=O)N1CCCC(NC(=O)[C@H](CCC2CCCCC2)NC(=O)c2ccc(CNC(=O)c3cnc4ccccn34)cc2)C1 (stereo partly drawn) — remaining binding (cell-free assay; competition with immobilised ligand; 0.1 µM): 100%
O=C(Nc1cnn(-c2csc(C(=O)NC3COC3)c2)c1)Nc1c(F)cccc1Cl — remaining activity (enzyme activity; inhibitor; 5 µM): 96.6%
